Measured values reported in ChEMBL document CHEMBL4184148 (Bioorg Med Chem Lett, 2017).

What was measured:
[1] = target: 5'-AMP-activated protein kinase catalytic subunit alpha-2 (Homo sapiens) (UniProt P54646); experiment: Binding affinity to wild-type human partial length AMPK alpha2 (M1 to E306 residues) expressed in Escherichia coli BL21 at 1 uM by Kinomescan method relative to control
Procedure, shortened: (§1)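 Kinome-wide competition binding panel run by an outside provider, with each compound tested at a single concentration. Activity is read against the kinase panel.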

[2] = target: Serine/threonine-protein kinase BRSK2 (Homo sapiens) (UniProt Q8IWQ3); experiment: Binding affinity to wild-type human full length BRSK2 (M1 to L674 residues) expressed in Escherichia coli BL21 at 1 uM by Kinomescan method relative to control
[3] = target: Death-associated protein kinase 2 (Homo sapiens) (UniProt Q9UIK4); experiment: Binding affinity to wild-type human full length DAPK2 (M1 to S370 residues) expressed in Escherichia coli BL21 at 1 uM by Kinomescan method relative to control
Procedure, shortened: (§2)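 Run as one kinome-wide competition binding panel with each compound at a single fixed concentration. Results were plotted as a kinome-wide selectivity map.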

[4] = target: Ephrin type-A receptor 8 (Homo sapiens) (UniProt P29322); experiment: Binding affinity to wild-type human partial length EPHA8 (Q608 to C920 residues) expressed in Escherichia coli BL21 at 1 uM by Kinomescan method relative to control
[5] = target: Ephrin type-B receptor 2 (Homo sapiens) (UniProt P29323); experiment: Binding affinity to wild-type human partial length EPHB2 (I597 to L902 residues) expressed in Escherichia coli BL21 at 1 uM by Kinomescan method relative to control
[6] = target: Receptor-type tyrosine-protein kinase FLT3 (Homo sapiens) (UniProt P36888); experiment: Binding affinity to wild-type human partial length FLT3 (V592 to Y969 residues) expressed in Escherichia coli BL21 at 1 uM by Kinomescan method relative to control
[7] = target: Tyrosine-protein kinase FRK (Homo sapiens) (UniProt P42685); experiment: Binding affinity to wild-type human partial length FRK (A215 to F503 residues) expressed in Escherichia coli BL21 at 1 uM by Kinomescan method relative to control
[8] = target: Leukocyte tyrosine kinase receptor (Homo sapiens) (UniProt P29376); experiment: Binding affinity to wild-type human partial length LTK (P422 to S744 residues) expressed in Escherichia coli BL21 at 1 uM by Kinomescan method relative to control
[9] = target: Mitogen-activated protein kinase kinase kinase kinase 5 (Homo sapiens) (UniProt Q9Y4K4); experiment: Binding affinity to wild-type human partial length MAP4K5 (M1 to P297 residues) expressed in Escherichia coli BL21 at 1 uM by Kinomescan method relative to control
[10] = target: MAP/microtubule affinity-regulating kinase 3 (Homo sapiens) (UniProt P27448); experiment: Binding affinity to wild-type human full length MARK3 (M1 to L729 residues) expressed in Escherichia coli BL21 at 1 uM by Kinomescan method relative to control; procedure, shortened: as §2
[11] = target: Serine/threonine-protein kinase 4 (Homo sapiens) (UniProt Q13043); experiment: Binding affinity to wild-type human full length MST1 (M1 to F487 residues) expressed in Escherichia coli BL21 at 1 uM by Kinomescan method relative to control; procedure, shortened: as §2
[12] = target: Myosin-IIIa (Homo sapiens) (UniProt Q8NEV4); experiment: Binding affinity to wild-type human partial length MYO3A (M1 to K338 residues) expressed in Escherichia coli BL21 at 1 uM by Kinomescan method relative to control
[13] = target: Serine/threonine-protein kinase Nek2 (Homo sapiens) (UniProt P51955); experiment: Binding affinity to wild-type human partial length NEK2 (M1 to K309 residues) expressed in Escherichia coli BL21 at 1 uM by Kinomescan method relative to control
[14] = target: Cyclin-dependent kinase 18 (Homo sapiens) (UniProt Q07002); experiment: Binding affinity to wild-type human full length PCTK3 (M3 to F474 residues) expressed in Escherichia coli BL21 at 1 uM by Kinomescan method relative to control; procedure, shortened: as §1
[15] = target: Phosphatidylinositol 4,5-bisphosphate 3-kinase catalytic subunit delta isoform (Homo sapiens) (UniProt O00329); experiment: Binding affinity to wild-type human partial length PIK3CD (R108 to Q1044 residues) expressed in HEK293 cells at 1 uM by Kinomescan method relative to control; format: cell-based
[16] = target: Phosphatidylinositol 4,5-bisphosphate 3-kinase catalytic subunit gamma isoform (Homo sapiens) (UniProt P48736); experiment: Binding affinity to wild-type human partial length PIK3CG (S144 to A1102 residues) expressed in HEK293 cells at 1 uM by Kinomescan method relative to control; format: cell-based
[17] = target: Membrane-associated tyrosine- and threonine-specific cdc2-inhibitory kinase (Homo sapiens) (UniProt Q99640); experiment: Binding affinity to wild-type human partial length PKMYT1 (A88 to G366 residues) expressed in Escherichia coli BL21 at 1 uM by Kinomescan method relative to control
[18] = target: Ribosomal protein S6 kinase alpha-1 (Homo sapiens) (UniProt Q15418); experiment: Binding affinity to wild-type human partial length C-terminal RSK1 kinase domain 2 (P360 to L681 residues) expressed in Escherichia coli BL21 at 1 uM by Kinomescan method relative to control
[19] = target: Ribosomal protein S6 kinase alpha-2 (Homo sapiens) (UniProt Q15349); experiment: Binding affinity to wild-type human partial length C-terminal RSK2 kinase domain 2 (V402 to S715 residues) expressed in HEK293 cells at 1 uM by Kinomescan method relative to control; format: cell-based
[20] = target: NUAK family SNF1-like kinase 2 (Homo sapiens) (UniProt Q9H093); experiment: Binding affinity to wild-type human partial length SNARK (P22 to A333 residues) expressed in HEK293 cells at 1 uM by Kinomescan method relative to control; format: cell-based
[21] = target: Tyrosine-protein kinase receptor Tie-1 (Homo sapiens) (UniProt P35590); experiment: Binding affinity to wild-type human partial length TIE1 (T819 to A1138 residues) expressed in Escherichia coli BL21 at 1 uM by Kinomescan method relative to control
[22] = target: Serine/threonine-protein kinase tousled-like 2 (Homo sapiens) (UniProt Q86UE8); experiment: Binding affinity to wild-type human partial length TLK2 (E424 to N749 residues) expressed in Escherichia coli BL21 at 1 uM by Kinomescan method relative to control
[23] = target: Serine/threonine-protein kinase TNNI3K (Homo sapiens) (UniProt Q59H18); experiment: Binding affinity to wild-type human full length TNNI3K (M1 to S835 residues) expressed in Escherichia coli BL21 at 1 uM by Kinomescan method relative to control; procedure, shortened: as §1
[24] = target: Serine/threonine-protein kinase ULK1 (Homo sapiens) (UniProt O75385); experiment: Binding affinity to wild-type human partial length ULK1 (M1 to T309 residues) expressed in HEK293 cells at 1 uM by Kinomescan method relative to control; format: cell-based
[25] = target: Vascular endothelial growth factor receptor 2 (Homo sapiens) (UniProt P35968); experiment: Binding affinity to wild-type human partial length VEGFR2 (R787 to P1253 residues) expressed in HEK293 cells at 1 uM by Kinomescan method relative to control; format: cell-based
Sequence of Vascular endothelial growth factor receptor 2 (Homo sapiens) (P35968 whole entry, the tested form may be a part): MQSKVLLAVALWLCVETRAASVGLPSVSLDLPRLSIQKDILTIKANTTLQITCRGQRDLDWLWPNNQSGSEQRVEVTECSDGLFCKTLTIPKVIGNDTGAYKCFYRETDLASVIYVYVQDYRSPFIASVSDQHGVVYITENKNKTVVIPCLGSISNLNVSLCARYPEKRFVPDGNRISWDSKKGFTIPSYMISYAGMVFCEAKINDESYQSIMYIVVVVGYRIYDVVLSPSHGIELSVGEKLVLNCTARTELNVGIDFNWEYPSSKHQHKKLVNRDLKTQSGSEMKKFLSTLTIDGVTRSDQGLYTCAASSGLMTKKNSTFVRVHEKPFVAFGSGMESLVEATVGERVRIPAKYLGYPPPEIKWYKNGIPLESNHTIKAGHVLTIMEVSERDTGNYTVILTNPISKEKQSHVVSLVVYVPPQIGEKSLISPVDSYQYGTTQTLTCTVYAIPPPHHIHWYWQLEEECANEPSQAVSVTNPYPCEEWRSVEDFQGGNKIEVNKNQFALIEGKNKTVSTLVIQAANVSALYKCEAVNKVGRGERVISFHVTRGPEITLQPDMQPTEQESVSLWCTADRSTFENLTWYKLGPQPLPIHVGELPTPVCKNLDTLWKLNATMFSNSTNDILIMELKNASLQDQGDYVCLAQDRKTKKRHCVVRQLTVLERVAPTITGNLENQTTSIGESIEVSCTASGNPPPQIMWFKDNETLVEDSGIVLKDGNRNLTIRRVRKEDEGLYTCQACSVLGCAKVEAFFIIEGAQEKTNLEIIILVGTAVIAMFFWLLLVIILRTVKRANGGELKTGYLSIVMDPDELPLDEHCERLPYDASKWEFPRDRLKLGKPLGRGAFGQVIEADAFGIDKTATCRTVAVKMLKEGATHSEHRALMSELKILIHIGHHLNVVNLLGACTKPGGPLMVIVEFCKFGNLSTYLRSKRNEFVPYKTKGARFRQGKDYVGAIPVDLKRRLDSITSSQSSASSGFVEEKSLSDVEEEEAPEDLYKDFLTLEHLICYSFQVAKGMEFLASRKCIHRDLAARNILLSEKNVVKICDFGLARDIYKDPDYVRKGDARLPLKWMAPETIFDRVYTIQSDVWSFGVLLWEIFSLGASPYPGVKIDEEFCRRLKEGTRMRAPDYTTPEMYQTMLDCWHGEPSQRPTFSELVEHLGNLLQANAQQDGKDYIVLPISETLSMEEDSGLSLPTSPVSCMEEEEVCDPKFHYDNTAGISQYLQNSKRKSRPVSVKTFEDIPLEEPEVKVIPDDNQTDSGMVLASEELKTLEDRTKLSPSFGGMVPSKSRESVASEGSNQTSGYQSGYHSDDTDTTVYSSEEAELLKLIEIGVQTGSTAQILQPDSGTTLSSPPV

Sequence of Myosin-IIIa (Homo sapiens) (Q8NEV4 whole entry, the tested form may be a part): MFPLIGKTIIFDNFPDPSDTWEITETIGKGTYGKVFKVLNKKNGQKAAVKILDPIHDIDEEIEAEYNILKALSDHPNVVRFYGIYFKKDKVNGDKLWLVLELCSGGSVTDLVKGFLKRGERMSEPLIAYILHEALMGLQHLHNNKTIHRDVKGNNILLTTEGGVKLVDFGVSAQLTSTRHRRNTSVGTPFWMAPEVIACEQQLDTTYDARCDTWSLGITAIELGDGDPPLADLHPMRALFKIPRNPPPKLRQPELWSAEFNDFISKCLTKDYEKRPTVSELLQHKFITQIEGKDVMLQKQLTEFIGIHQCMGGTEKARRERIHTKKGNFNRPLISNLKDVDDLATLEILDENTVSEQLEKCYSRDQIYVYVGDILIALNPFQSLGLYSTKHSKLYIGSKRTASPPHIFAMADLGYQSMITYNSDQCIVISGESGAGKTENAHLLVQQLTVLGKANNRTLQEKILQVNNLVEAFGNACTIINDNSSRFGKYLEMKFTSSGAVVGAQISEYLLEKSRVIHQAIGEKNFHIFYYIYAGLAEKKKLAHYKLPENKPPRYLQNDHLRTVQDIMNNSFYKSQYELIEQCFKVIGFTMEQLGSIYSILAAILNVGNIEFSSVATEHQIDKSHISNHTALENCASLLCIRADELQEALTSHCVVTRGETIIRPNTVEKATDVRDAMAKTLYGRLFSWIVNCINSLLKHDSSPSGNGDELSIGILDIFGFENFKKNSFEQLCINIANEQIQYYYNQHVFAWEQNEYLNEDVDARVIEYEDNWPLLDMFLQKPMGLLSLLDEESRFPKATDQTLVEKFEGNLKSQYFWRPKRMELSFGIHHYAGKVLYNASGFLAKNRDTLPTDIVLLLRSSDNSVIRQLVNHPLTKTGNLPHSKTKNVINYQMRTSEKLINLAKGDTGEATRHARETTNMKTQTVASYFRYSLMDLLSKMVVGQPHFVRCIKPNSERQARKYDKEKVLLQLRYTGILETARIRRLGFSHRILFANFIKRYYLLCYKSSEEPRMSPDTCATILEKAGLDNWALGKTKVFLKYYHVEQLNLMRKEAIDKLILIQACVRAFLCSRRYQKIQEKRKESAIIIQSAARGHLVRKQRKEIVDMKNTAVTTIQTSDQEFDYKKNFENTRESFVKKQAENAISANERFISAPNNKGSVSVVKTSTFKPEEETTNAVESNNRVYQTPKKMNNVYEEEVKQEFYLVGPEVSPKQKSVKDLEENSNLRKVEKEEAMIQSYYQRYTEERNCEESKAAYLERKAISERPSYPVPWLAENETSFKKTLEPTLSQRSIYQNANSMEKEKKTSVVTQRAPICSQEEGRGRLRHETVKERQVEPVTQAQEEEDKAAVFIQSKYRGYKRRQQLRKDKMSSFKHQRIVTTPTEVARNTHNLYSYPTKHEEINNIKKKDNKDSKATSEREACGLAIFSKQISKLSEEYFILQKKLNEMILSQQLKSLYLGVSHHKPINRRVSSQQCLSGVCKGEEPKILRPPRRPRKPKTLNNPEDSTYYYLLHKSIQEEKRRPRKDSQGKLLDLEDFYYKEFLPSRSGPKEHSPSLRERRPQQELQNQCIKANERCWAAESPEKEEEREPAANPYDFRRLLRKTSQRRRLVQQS
Sequence of Death-associated protein kinase 2 (Homo sapiens) (Q9UIK4 whole entry, looked up, the tested form may be a part): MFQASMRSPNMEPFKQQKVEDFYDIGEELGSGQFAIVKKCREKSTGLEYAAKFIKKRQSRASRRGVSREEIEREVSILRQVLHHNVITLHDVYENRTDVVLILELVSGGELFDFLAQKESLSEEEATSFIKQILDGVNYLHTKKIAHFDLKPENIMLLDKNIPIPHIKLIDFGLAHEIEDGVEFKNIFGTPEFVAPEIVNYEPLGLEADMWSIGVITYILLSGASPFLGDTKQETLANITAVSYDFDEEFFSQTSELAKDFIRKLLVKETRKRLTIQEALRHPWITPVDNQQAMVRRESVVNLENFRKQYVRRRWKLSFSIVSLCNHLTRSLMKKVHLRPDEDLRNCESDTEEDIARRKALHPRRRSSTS
Sequence of Cyclin-dependent kinase 18 (Homo sapiens) (Q07002 whole entry, the tested form may be a part, canonical isoform): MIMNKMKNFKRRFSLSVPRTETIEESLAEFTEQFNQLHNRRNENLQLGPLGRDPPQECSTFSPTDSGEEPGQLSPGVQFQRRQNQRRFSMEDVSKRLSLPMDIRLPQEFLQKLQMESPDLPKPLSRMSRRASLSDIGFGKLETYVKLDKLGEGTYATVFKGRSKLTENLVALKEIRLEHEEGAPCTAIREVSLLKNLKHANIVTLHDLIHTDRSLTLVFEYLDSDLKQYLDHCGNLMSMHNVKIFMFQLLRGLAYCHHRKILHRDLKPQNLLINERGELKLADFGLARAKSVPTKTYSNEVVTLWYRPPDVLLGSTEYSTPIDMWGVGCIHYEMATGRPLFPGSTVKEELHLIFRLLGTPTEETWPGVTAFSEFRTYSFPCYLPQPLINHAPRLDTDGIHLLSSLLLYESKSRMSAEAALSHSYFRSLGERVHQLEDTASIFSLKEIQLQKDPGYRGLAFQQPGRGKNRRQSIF
Sequence of Serine/threonine-protein kinase BRSK2 (Homo sapiens) (Q8IWQ3 whole entry, the tested form may be a part): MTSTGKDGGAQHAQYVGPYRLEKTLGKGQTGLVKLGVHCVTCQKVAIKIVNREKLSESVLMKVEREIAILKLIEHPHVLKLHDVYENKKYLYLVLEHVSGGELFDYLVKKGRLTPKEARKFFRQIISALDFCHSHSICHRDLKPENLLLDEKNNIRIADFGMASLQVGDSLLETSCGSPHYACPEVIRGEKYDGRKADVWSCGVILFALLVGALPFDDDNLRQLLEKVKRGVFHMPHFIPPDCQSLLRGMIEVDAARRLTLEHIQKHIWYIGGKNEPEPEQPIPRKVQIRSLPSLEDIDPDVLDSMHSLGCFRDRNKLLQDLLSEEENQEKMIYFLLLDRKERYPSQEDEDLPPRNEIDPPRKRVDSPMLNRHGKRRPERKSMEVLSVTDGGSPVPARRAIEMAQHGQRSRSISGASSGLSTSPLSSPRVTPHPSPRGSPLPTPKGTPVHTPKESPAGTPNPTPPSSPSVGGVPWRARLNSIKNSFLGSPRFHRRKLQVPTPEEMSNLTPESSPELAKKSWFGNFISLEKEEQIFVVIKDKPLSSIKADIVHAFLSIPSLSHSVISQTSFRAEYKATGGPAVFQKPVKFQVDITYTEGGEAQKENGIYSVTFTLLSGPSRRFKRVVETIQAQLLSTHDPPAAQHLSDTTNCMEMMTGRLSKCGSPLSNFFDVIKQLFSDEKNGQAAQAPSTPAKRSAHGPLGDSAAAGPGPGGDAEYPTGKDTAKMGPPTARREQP
Sequence of Serine/threonine-protein kinase 4 (Homo sapiens) (Q13043 whole entry, the tested form may be a part): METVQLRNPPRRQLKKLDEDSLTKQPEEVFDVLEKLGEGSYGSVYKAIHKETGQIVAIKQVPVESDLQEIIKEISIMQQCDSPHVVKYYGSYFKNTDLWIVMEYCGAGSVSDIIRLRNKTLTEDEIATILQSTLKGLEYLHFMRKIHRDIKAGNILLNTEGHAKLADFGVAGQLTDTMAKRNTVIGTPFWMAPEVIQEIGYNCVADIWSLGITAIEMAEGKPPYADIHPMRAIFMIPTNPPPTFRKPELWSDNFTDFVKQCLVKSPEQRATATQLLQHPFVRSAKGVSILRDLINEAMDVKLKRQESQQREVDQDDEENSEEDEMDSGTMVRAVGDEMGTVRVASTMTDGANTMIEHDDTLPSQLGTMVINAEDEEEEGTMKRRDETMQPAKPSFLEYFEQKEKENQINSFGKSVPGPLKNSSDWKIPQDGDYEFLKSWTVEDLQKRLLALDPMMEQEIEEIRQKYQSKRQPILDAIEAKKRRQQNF

Compound	Activity [1] [%]	Activity [2] [%]	Activity [3] [%]	Activity [4] [%]	Activity [5] [%]	Activity [6] [%]	Activity [7] [%]	Activity [8] [%]	Activity [9] [%]	Activity [10] [%]	Activity [11] [%]	Activity [12] [%]	Activity [13] [%]	Activity [14] [%]	Activity [15] [%]	Activity [16] [%]	Activity [17] [%]	Activity [18] [%]	Activity [19] [%]	Activity [20] [%]	other results
CCC(=O)Nc1ccc(C(=O)Nc2ccc(Nc3ncc4c(n3)N(C)c3ccc(C)cc3C(=O)N4C)cc2)cc1	100	88	91	80	93	100	100	85	100	95	83	96	100	86	75	20	86	99	100	65	Activity [21]: 88%; Activity [22]: 100%; Activity [23]: 100%; Activity [24]: 91%; Activity [25]: 76%
C=CC(=O)Nc1ccc(C(=O)Nc2ccc(Nc3ncc4c(n3)N(C)c3ccc(C)cc3C(=O)N4C)cc2)cc1	88	98	100	91	96	100	95	96	100	80	45	94	99	99	55	24	96	96	100	93	Activity [21]: 96%; Activity [22]: 98%; Activity [23]: 77%; Activity [24]: 79%; Activity [25]: 88%
